In ChEMBL document CHEMBL4732273, “In Silico Targeting of the Long Noncoding RNA MALAT1” (ACS Med Chem Lett, 2021) one finds Activity and Kd data, which are given here for eight molecules.

The nature of assay [1]: Binding affinity to biotinylated-MALAT1 RNA (unknown origin) at 200 uM measured after 140 secs by Surface plasmon resonance analysis. Particulars: time 140.0 sec. In short, it runs like this: (§1)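 The RNA was 3′-biotinylated by ligating pCp-biotin with T4 RNA ligase 1 after dephosphorylation, then immobilized on the SPR chip at 300 RU. Compounds were injected as 50 μL at 200 μM at a 20 μL/min flow rate, followed by 60 s of dissociation. Biotinylated tRNA was immobilized and run the same way as the negative-control surface.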
A general note: Surface plasmon resonance follows binding to a sensor surface in real time, without labels.

In the next assay the test system is tRNA. The assay is described as follows: Binding affinity to biotinylated-tRNA (unknown origin) at 200 uM measured after 120 secs by Surface plasmon resonance analysis. Particulars: time 120.0 sec. In kind it is nucleic-acid assay. In short, it runs like this: as §1
The nature of assay [2]: Binding affinity to biotinylated-MALAT1 RNA (unknown origin) by Surface plasmon resonance analysis. In short, it runs like this: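 Surface plasmon resonance on MALAT1 RNA that was 3′-biotinylated by pCp-biotin ligation with T4 RNA ligase 1 and immobilized at 300 RU. Compound was flowed at 20 μL/min with 60 s of dissociation. A biotinylated tRNA surface served as the negative control. The dissociation constant was derived from the SPR sensorgram analysis.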

Calls of active or inactive are those of the source. No cut-off for these calls is given here.

In general, Kd refers to the constant that tells how readily two partners part at equilibrium. A lower Kd goes with a tighter complex. Turning to `NS(=O)(=O)c1ccc(CNC2CCC3(CCNCC3)CC2)cc1`, in assay [1], the outcome was Active. The outcome in the assay on tRNA was inactive. In assay [2], this molecule returned a Kd of 400 µM.

As for `Cc1ccc(NC(=O)NCC2CCCN(C3CCN(C)CC3)C2)cc1` (stereo unspecified), the result (in assay [1]; in the assay on tRNA) was Active.

With `COc1ncccc1CN1CCN(c2ccc(C(N)=O)cc2)CC1`, the result (in assay [1]; in the assay on tRNA) was Active.

Take `c1ccc2sc(C3CCCN(Cc4cc5n(n4)CCCNC5)C3)nc2c1` (stereo unspecified): the outcome in assay [1] was Active. Also, in the assay with tRNA, the result was inactive.

`O=C(c1cc(=O)[nH]c2cc(F)ccc12)N1CCCC(N2CCCC2)C1` (stereo unspecified): the outcome in assay [1] was Active.

For `CCN1CCCC1CNC(=O)CCC1CCN(Cc2cc3ccccc3s2)CC1` (stereo unspecified), the outcome (in assay [1]; in the assay with tRNA) was Active.

In the case of `NCC1Cc2cccc(-c3cc4c(cc3C(N)=O)OCO4)c2O1` (stereo unspecified), the result (in assay [1]; with tRNA) was Active.

With `CN1CCC(O)(Cn2cnc3ccc(F)cc3c2=O)CC1`, the result in assay [1] was Active. In the assay with tRNA, the result was inactive.
